Screening data deposited in PubChem BioAssay by several laboratories.
H69AR inhibit – blocks growth of human H69AR lung tumor cells. H69AR lung tumor viability, ATP luminescence, 72 h; active compounds read low. viability, % at 10 µM. 85,000 compounds, 6% hits. AID 598;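 active = viability at or below 40%; inactive = viability above 40%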;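 note: multidrug resistant small cell line overexpressing MRP-1 efflux transporter; 100% = mean luminescence of untreated control wells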
HUVEC inhibit – human endothelial cell proliferation inhibition; HUVEC proliferation, CellTiter-Glo luminescence, 72 h; active compounds read low; viability, % at 10 µM (by protocol); 86,000 compounds, 1.1% hits; AID 648;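 active = viability at or below 30%; inactive = viability above 30%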;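 note: 100% = median luminescence of DMSO-only cell control wells on each plate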
tolC growth inh – blocks growth of E. coli BW25113 tolC mutant; OD615; growth inhibition, % at 10 µM (by protocol); 65,000 compounds, 2.2% hits; AID 573;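 active = growth inhibition at or above a cutoff equal to the mean over every tested compound plus 3 SD, cut at about 60% in these data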;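 note: growth measured after 20 h incubation at 37 °C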
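Material: E. coli BW25113 ΔtolC::kan, tolC deletion mutant strain. Measure: percent growth inhibition. Schedule: 37 °C, 20 h exposure. Doses: single-point testing at 10 µM. Signal: A615 absorbance measurement. Buffer or medium: kanamycin-containing LB broth (50 µg/mL).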
Fibroblast inh – blocks proliferation of human lung fibroblasts; viability, % at 10 µM; LL 47 human lung fibroblast viability, ATP luminescence; active compounds read low; AID 719; 85,000 compounds, 1.1% hits;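 active = viability at or below 50% in the single dose screen; inactive = viability above 50%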;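 note: compound exposure lasted 72 h before the ATP readout; 100% = median luminescence of untreated cell-only wells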
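Times – overnight cell rest, 72 h compound treatment at 37 °C · Test system – human lung fibroblast line LL 47, low passage · Amount – 1,150 cells in each well · Controls – cell-only wells, no compound · Doses – 0.1% DMSO in all compound wells · Measured by – CellTiter-Glo luminescence · Buffer or medium – IMEM plus 15% FBS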
E coli WT exp – blocks growth of wild type E. coli BW25113; OD600 absorbance; growth inhibition, % at 100 µM; 98,000 compounds, 0.15% hits;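 active = growth inhibition above about 50% at one test dose, limit read from the data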;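 note: growth measured after 20 h incubation at 37 °C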
Jurkat tox 60K – reduces viability or proliferation of Jurkat cells; Jurkat E6.1 viability, ATP luminescence, 48 h; inhibition, % at 4 µM; 56,000 compounds, 1.2% hits; AID 463;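 active = inhibition above the mean inhibition of all tested compounds plus 3 SD, cut at about 28% in these data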
Active calls of the source: *; nt = not tested or not shown. Rows were chosen to be rich in hits. Some 6.4% of all compounds tested hit in one or more screens of this group.

SMILES | H69AR inhibit | HUVEC inhibit | tolC growth inh | Fibroblast inh | E coli WT exp | Jurkat tox 60K
Cc1ccc(OCCn2c(NC(=O)c3ccco3)nc3ccccc32)cc1 | 26* | 55 | -5 | 56 | -9 | 9
COc1cccc(C(=O)Nc2nnc(-c3cccs3)o2)c1 | 74 | 68 | 69* | 87 | 80* | 10
Cc1ccc(S(=O)(=O)/N=C(\CSC(N)=O)Nc2ccccc2)cc1 | 24* | 96 | nt | 96 | 0 | nt
CCN=c1scc(-c2ccco2)n1/N=C/c1ccc(O)cc1 | 40* | 118 | nt | 122 | 5 | nt
CCC(=O)NCc1cc(-c2nn(C)c(=O)c3ccccc23)ccc1C | 67 | 91 | nt | 101 | -8 | nt
CC(=O)Nc1nc(C)c(-c2csc(Nc3ccc(O)cc3)n2)s1 | 7.2* | 40 | 21 | 47* | 2 | 16
COc1ccc(OC)c(Nc2cc(-c3ccccc3)nc(N)n2)c1 | 25* | 44 | 15 | 64 | 2 | 98*
CCn1c(SCc2nc(-c3ccccc3)no2)nnc1-c1cccs1 | 83 | 92 | nt | 98 | 13 | nt
Cc1cc(C)c(C(=O)CSc2nnc(-c3ccccc3Br)o2)cc1C | 72 | 62 | -6 | 94 | -4 | 1
O=C(CCl)N(c1ccc(Cl)cc1)c1c[nH]c2ccccc12 | 1.1* | 3.9* | nt | 2.4* | 20 | nt
CCCCCCn1c(N2CCN(c3ccccc3)CC2)nc2c1c(=O)n(C)c(=O)n2C | 69 | 23* | 80* | 90 | -23 | 11
O=C(Nn1c(Cc2cccs2)nc2ccccc2c1=O)c1cccs1 | 95 | 88 | -9 | 98 | -7 | 10
COc1cc(Cc2cnc(N)nc2N)cc(OC)c1OC | 102 | 98 | 97* | 96 | 100* | 0
COc1ccc(C(=O)Nc2nc3cc(OC)c(OC)cc3c(=O)[nH]2)cc1 | 13* | 57 | -4 | 78 | 3 | 6
COc1ccc(-n2c(C)nc3cc(C(=O)NCc4ccco4)ccc32)cc1 | 69 | 105 | 7 | 94 | 6 | -6
COc1ccc(-c2cc(C(F)F)n3ncc(C(=O)N4CCN5CCCC5C4)c3n2)cc1 (centres undefined) | 38* | 98 | -2 | 97 | 11 | nt
Cc1ccc(C2c3c(-c4ccccc4O)n[nH]c3C(=O)N2Cc2ccncc2)cc1 (centres undefined) | 7.6* | 49 | 69* | 57 | 5 | 86*
CC1Cc2ccccc2N1Cc1nc2cc(C(F)(F)F)ccc2c(=O)[nH]1 (centres undefined) | 37* | 76 | nt | 79 | 2 | nt
CCOC(=O)c1cnn(-c2nc(-c3ccccc3)cs2)c1C(F)(F)F | nt | nt | nt | nt | -3 | nt
CCOC(=O)c1c(NC(=O)c2ccoc2C)sc2c1CCC2 | 84 | 94 | 6 | 97 | -9 | -6
CC(C)CCn1cnc2c(c1=O)c1nc3ccccc3nc1n2Cc1ccc2c(c1)OCO2 | 30* | 86 | -9 | 88 | -11 | 0
Clc1cccc(NCc2nnc(SCc3ccccc3)o2)c1 | nt | 78 | 99* | 92 | 7 | 4
CCc1nc(NCCCn2ccnc2)c2oc3ccccc3c2n1 | 76 | 83 | 0 | 91 | 3 | -2
COc1ccccc1Nc1nnc(SCC(=O)c2cc(C)n(CC3CCCO3)c2C)s1 (centres undefined) | 38* | 102 | nt | 100 | -8 | nt
CC(C)OC(=O)c1ccc(NC(=O)c2ccco2)cc1 | 93 | 104 | nt | 101 | 5 | nt
SMILES | H69AR inhibit | HUVEC inhibit | tolC growth inh | Fibroblast inh | E coli WT exp | Jurkat tox 60K
CCCC(=O)Nc1ccc(-c2nc3cc(C)c(C)cc3o2)c(O)c1 | 55 | 105 | 14 | 85 | -6 | 0
O=C(Nc1ccccc1C(F)(F)F)c1cc(-c2ccccc2O)on1 | 83 | 108 | -15 | 103 | -8 | 89*
Cc1cccc(-n2ncc3c(N(C)C4CCCCC4)ncnc32)c1 | nt | nt | 94* | nt | nt | 6
Cc1oc2c(CN3CCOCC3)c(O)ccc2c(=O)c1-c1ccc(Br)cc1 | 65 | 84 | 99* | 87 | 1 | -1
CN=C1c2cc3cc(OC)ccc3n2CCN1Cc1ccccc1 | 19* | 58 | nt | 46* | 1 | nt
COC(=O)C1=CN(CC2CCCO2)C=C(C(=O)OC)C1c1ccccc1C(F)(F)F (centres undefined) | 37* | 111 | nt | 101 | 5 | nt
CCOc1ccc(C(=O)N/N=C/c2cccc3cccnc23)cc1 | nt | nt | nt | nt | -1 | nt
Cc1c(C(=O)OC2CCCC2C)[nH]c2c1C(=O)CCC2 (centres undefined) | 89 | 90 | 84* | 97 | -1 | 7
Cc1nc2sc3c(c2c2nnc(SCC(=O)NCc4ccco4)n12)CCCC3 | nt | nt | 22 | nt | -5 | 0
Cc1ccc(S(=O)(=O)NCC(=O)NCc2ccncc2)cc1 | 89 | 95 | nt | 98 | nt | nt
COC(=O)c1ccc(NC(=O)c2ccc3c(c2)OCO3)cc1 | 79 | 90 | -17 | 95 | 1 | -2
COCCN(CCOC)c1ncnc2c1cnn2-c1ccccc1 | 90 | 98 | -8 | 103 | nt | 4
COc1ccc(NC(=O)CSc2nc3c(c(=O)n2-c2ccccc2)SCC3)c(OC)c1 | 8.2* | 70 | 3 | 76 | -9 | nt
COc1ccc(N(CC(=O)Nc2cccc(C(F)(F)F)c2)S(C)(=O)=O)cc1 | 103 | 105 | nt | nt | nt | nt
Cc1nc(SCC(=O)N(C)C2CCCCC2)[nH]c(=O)c1Cc1ccccc1 | 80 | 97 | nt | 105 | -3 | nt
CC(/C=C/c1ccccc1)=N\NC(=O)c1ccncc1 | nt | nt | nt | nt | 9 | nt
COc1cccc(/C=C/C(=O)c2c(O)cc(C)oc2=O)c1O | 4.0* | 61 | nt | 69 | 5 | nt
CCOC(=O)C1=C(C)N=c2s/c(=C/c3ccccc3)c(=O)n2C1c1ccc(OC)c(OC)c1 (centres undefined) | nt | nt | nt | nt | -19 | nt
Cc1cccc2cc(CN(Cc3ccco3)C(=O)NC3CCCCC3)c(=O)[nH]c12 | 81 | 99 | 64* | 102 | -7 | 0
COc1cccc(NC(=O)Cc2nnc(SCC(=O)c3ccccc3)n2C)c1 | 32* | 80 | -6 | 87 | -13 | 1
CN(C)CCC=C1c2ccccc2CCc2ccccc21 | 67 | 89 | 6 | 87 | nt | nt
O=C(O)CCCNS(=O)(=O)c1ccc2ccccc2c1 | 93 | 99 | -12 | 103 | -11 | 7
O=C(NCc1ccco1)c1ccc(Cn2c(=O)c3ccccc3n(Cc3cccc(F)c3)c2=O)cc1 | 7.7* | 49 | nt | 66 | 3 | nt
CCN(CC)c1ccc2cc(-c3nc4ccccc4[nH]3)c(=O)oc2c1 | 1.4* | 38 | 31 | 26* | -13 | 4
CCc1nc2sc3c(c2c(=O)o1)CCCC3 | 103 | 92 | 0 | 93 | 1 | nt
CN(C)CCNC(=O)c1coc(=O)c(Br)c1 | 64 | 112 | -27 | 106 | 7 | 0
CCOC(=O)c1cn(CC)c2cc(N3CCOCC3)c(F)cc2c1=O | 84 | 92 | 100* | 96 | 22 | 3
